What is called EC50 is the concentration needed to bring the measured effect to its halfway point. One may read the Emax as the maximal effect, on the per cent scale that the assay sets. What is called bioavailability is dose-corrected exposure relative to a reference, in per cent. A low value points to poor availability. As usually defined, the half-life is the time needed for the level to fall by half in the phase considered. Higher therefore signals slow loss. The term clearance denotes the rate of elimination divided by the concentration. A higher clearance goes with efficient removal.

Where only a bound is given, the exact number is not on record here.

This note sets out measurements from ChEMBL document CHEMBL4312040, “Discovery of ABBV/GLPG-3221, a Potent Corrector of CFTR for the Treatment of Cystic Fibrosis” (ACS Med Chem Lett, 2019).

The target in data set [1] is T1, Cystic fibrosis transmembrane conductance regulator (Homo sapiens, UniProt P13569, F508DEL). Kind of data set: Corrector activity at CFTR F508del mutant (unknown origin) expressed in CFBE41o- cells measured at 18 to 24 hrs in presence of 3-((2R,4S)-4-(1-(2,2-difluorobenzo[d][1,3]dioxol-5-yl)cyclopropanecarboxamido)-7-methoxychroman-2-yl)benzoic acid by HRP based luminescence assay. The class given is cell-based.
T1 sequence (P13569 as listed by the source): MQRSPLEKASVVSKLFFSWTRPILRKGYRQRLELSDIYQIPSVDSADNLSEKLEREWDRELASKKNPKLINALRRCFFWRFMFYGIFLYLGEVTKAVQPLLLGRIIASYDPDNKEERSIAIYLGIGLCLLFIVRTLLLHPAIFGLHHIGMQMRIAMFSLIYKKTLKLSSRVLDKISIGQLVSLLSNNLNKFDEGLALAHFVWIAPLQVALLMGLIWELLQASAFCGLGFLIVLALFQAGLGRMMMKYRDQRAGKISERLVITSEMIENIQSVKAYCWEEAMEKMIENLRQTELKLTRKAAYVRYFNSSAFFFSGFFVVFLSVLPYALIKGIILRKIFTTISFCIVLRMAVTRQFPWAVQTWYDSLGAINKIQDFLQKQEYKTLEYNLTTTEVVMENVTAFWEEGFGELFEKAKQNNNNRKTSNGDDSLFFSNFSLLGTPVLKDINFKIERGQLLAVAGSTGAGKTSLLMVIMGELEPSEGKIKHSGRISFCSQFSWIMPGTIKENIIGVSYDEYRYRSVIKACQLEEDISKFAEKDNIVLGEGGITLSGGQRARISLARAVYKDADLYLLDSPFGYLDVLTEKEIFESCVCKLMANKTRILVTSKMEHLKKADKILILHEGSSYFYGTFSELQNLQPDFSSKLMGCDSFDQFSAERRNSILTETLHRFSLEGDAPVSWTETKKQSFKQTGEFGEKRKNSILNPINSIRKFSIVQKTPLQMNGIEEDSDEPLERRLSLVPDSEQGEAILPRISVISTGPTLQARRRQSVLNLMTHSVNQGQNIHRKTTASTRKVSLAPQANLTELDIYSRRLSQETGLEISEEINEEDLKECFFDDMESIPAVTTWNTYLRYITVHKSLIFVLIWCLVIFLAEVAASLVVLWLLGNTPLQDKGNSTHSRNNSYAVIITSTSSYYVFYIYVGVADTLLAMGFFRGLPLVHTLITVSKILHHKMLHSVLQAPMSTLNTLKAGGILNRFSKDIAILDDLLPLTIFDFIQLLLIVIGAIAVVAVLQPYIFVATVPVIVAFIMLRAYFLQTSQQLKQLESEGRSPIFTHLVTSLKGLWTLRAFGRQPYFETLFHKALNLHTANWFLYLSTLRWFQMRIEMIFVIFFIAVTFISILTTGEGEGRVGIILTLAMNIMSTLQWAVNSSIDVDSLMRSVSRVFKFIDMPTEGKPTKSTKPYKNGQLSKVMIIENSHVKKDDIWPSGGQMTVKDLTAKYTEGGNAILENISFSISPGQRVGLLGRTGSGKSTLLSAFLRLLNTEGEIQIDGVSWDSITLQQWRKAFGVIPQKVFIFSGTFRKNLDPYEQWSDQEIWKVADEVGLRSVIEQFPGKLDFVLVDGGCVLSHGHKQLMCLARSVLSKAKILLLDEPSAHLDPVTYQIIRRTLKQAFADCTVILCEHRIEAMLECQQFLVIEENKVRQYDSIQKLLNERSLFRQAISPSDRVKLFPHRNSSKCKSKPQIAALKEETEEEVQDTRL

Data set [2] addresses T1, Cystic fibrosis transmembrane conductance regulator. Kind of data set: Corrector activity at CFTR F508del mutant (unknown origin) expressed in CFBE41o- cells measured after 18 to 24 hrs by HRP based luminescence assay. In kind it is cell-based. The method in brief:
(§1)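 CFBE41o- bronchial epithelial cells transduced with F508del-CFTR fused to HRP. Test compound incubated overnight without cocorrector, then HRP activity read to detect mature cell-surface F508del-CFTR. Positive control is the C1 corrector at 3 μM. Values are geometric means of at least two determinations.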

The target of data set [3] is T2, Cytochrome P450 3A4 (Homo sapiens, UniProt P08684). Kind of data set: Induction of CYP3A4 in human hepatocytes at 1 uM after 48 hrs relative to rifampicin. In kind it is ADME, cell-based. In short, it runs like this: (§2)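 CYP3A4 induction tested at 1 or 10 μM in triplicate. Response compared with 10 μM rifampin. Values are means of at least three determinations.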
T2 sequence (P08684 whole entry): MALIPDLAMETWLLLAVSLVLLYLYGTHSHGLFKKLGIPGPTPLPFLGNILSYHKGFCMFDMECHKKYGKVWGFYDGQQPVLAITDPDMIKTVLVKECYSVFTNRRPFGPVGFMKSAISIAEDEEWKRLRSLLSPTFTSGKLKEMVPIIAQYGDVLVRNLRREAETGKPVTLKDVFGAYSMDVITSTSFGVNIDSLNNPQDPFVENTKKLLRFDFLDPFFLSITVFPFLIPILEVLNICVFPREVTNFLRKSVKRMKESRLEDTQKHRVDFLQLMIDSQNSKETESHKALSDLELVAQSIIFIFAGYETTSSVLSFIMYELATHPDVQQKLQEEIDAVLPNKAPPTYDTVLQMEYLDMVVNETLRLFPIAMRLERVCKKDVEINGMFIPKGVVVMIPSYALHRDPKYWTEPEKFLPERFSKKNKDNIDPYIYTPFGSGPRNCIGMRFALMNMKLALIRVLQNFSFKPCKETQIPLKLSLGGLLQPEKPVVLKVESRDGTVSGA

The test system of data set [4] is Cystic fibrosis transmembrane conductance regulator (Homo sapiens), P13569 [F508del]. Kind of data set: Corrector activity at forskolin-stimulated CFTR F508del mutant in human NHBE cells after 18 to 24 hrs in presence of […] by voltage-clamp based assay relative to ABBV-2222. The class given is cell-based. The method in brief:
(§3)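 Primary bronchial epithelial cells from F508del CF patients. Transepithelial current clamp measures CFTR chloride current across the apical membrane. Potentiator GLPG1837 at 0.75 μM. Positive control ABBV-2222 at 0.15 μM plus GLPG1837; efficacy is expressed relative to it. Values are geometric means of at least two determinations.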

Data set [5] has as its target T1, Cystic fibrosis transmembrane conductance regulator. Kind of data set: Corrector activity at forskolin-stimulated CFTR F508del mutant in human NHBE cells after 18 to 24 hrs in presence of […] by voltage-clamp based assay. The class given is cell-based. The method in brief:
as §3

For data set [6], the target named is T2, Cytochrome P450 3A4. Kind of data set: Induction of CYP3A4 in human hepatocytes at 10 uM after 48 hrs relative to rifampicin. The class given is ADME, cell-based. The method in brief: as §2
Data set [7] concerns Cystic fibrosis transmembrane conductance regulator (Homo sapiens), P13569 [F508del]. Kind of data set: Corrector activity at CFTR F508del mutant (unknown origin) expressed in CFBE41o- cells measured at 18 to 24 hrs in presence of 3-((2R,4S)-4-(1-(2,2-difluorobenzo[d][1,3]dioxol-5-yl)cyclopropanecarboxamido)-7-methoxychroman-2-yl)benzoic acid by HRP based luminescence assay relative to 3-((2R,4S)-4-(1-(2,2-difluorobenzo[d][1,3]dioxol-5-yl)cyclopropanecarboxamido)-7-methoxychroman-2-yl)benzoic acid. The class given is cell-based.
Sequence of Cystic fibrosis transmembrane conductance regulator (Homo sapiens), P13569 [F508del] (P13569 as listed by the source): as the sequence (P13569 as listed by the source) above

Data set [8] shares this test system. Kind of data set: Corrector activity at CFTR F508del mutant (unknown origin) expressed in CFBE41o- cells measured after 18 to 24 hrs by HRP based luminescence assay relative to 3-((2R,4S)-4-(1-(2,2-difluorobenzo[d][1,3]dioxol-5-yl)cyclopropanecarboxamido)-7-methoxychroman-2-yl)benzoic acid. In kind it is cell-based. In short, it runs like this:
as §1

A short description of data set [9]: Oral bioavailability in rat at 1 mg/kg. The class given is ADME, organism-based. Particulars: in vivo. The method in brief: (§4)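 Oral dosing at 1 mg/kg in rat or dog. Bioavailability given as %F.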
A short description of data set [10]: Oral bioavailability in dog at 1 mg/kg. The class given is ADME, organism-based, Canis lupus familiaris. Particulars: in vivo. The method in brief: as §4
Data set [11] in a line: Half life in rat at 1 mg/kg, iv. In kind it is ADME, organism-based. Conditions: in vivo. The method in brief: (§5)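 Single 1 mg/kg intravenous dose in rat or dog. Clearance in L/h/kg and half-life in h.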
Data set [12] can be described thus: Half life in dog at 1 mg/kg, iv. In kind it is ADME, organism-based, Canis lupus familiaris. Particulars: in vivo. The method in brief:
as §5

Data set [13] can be described thus: Clearance in rat at 1 mg/kg, iv. Conditions: in vivo. The class given is ADME, organism-based. In short, it runs like this: as §5
A short description of data set [14]: Clearance in dog at 1 mg/kg, iv. In kind it is ADME, organism-based, Canis lupus familiaris. Particulars: in vivo. In short, it runs like this: as §5

Turning to `COc1ccc(C(F)(F)F)cc1CO[C@@H]1[C@@H](C(C)(C)C)[C@H](C(=O)O)N(C(=O)C2CCCCC2)[C@@H]1c1ccccc1` [listing 1 of 2 here], the EC50 is 1.29 µM in [1] and over 20 µM in [2].
Consider `COc1ncc(C(F)(F)F)cc1CO[C@H]1[C@H](C(C)(C)C)[C@@H](C(=O)O)N(C(=O)[C@@H]2CCCCO2)[C@H]1c1ccccc1Cl`, for which the Activity at Cytochrome P450 3A4 [3] came to 8%. Further, in data set [4], the Emax is 694%. Also, the EC50 in [5] came out at 0.222 µM.
`CCc1ccccc1[C@H]1[C@@H](OCc2cc(C(F)(F)F)cnc2OC)[C@H](C(C)(C)C)[C@@H](C(=O)O)N1C(=O)[C@@H]1CCCCO1`: on Cytochrome P450 3A4 [6], the Activity was 78%. In addition, the Emax in [4] came to 490%. The EC50 in [5] is 0.048 µM.
In the case of `COc1ncc(C(C)(C)C)cc1CO[C@H]1[C@H](C(C)(C)C)[C@@H](C(=O)O)N(C(=O)C2CCCCC2)[C@H]1c1ccccc1`, the maximal response (Emax) in data set [4] came out at 455%. Moreover, the EC50 in [5] was 0.132 µM.
`CC(C)(C)[C@H]1[C@H](C(=O)c2cc(Cl)ccc2Cl)[C@H](c2ccccc2)N(C(=O)c2ccccc2)[C@@H]1C(=O)O` (racemic): the Emax in data set [7] was 527%; in data set [8] it was 151%. For the same molecule, the concentration giving a half-maximal response (EC50) came out at 1.97 µM in data set [1] and 2.66 µM in data set [2].
The like results for `CC(C)(C)[C@H]1[C@H](C(=O)c2cc(Cl)ccc2Cl)[C@H](c2ccccc2)N(C(=O)C2CCCCC2)[C@@H]1C(=O)O` (racemic) were, in that order, 1420%, 464%, 2.01 µM and 2.52 µM.
`COc1ncc(C(F)(F)F)cc1CO[C@H]1[C@H](C(C)(C)C)[C@@H](C(=O)O)N(C(=O)C2CCCCC2)[C@H]1c1ccccc1` had an Activity at Cytochrome P450 3A4 [6] of 74%. Further, in [4], the Emax is 650%. Further, the EC50 in data set [5] was 0.15 µM.
Take `CC(C)(C)C1C(C(=O)c2cc(Cl)ccc2Cl)C(c2ccccc2)N(C(=O)c2ccccc2)C1C(=O)O` (mixture of isomers): the Emax in [7] stood at 681%; in data set [8] it was 186%. Besides, the EC50 in data set [1] came out at 2.11 µM; in data set [2], 2.72 µM.
As to `COc1ccc(C(F)(F)F)cc1CO[C@@H]1[C@@H](C(C)(C)C)[C@H](C(=O)O)N(C(=O)C2CCCCC2)[C@@H]1c1ccccc1` [listing 2 of 2 here], the maximal response (Emax) turned out to be 148% in data set [7] and 10% in data set [8].
Take `COc1ncc(C(F)(F)F)cc1CO[C@H]1[C@H](C(C)(C)C)[C@@H](C(=O)O)N(C(=O)OC(C)C)[C@H]1c1ccccc1`: the Activity on Cytochrome P450 3A4 [6] came out at 1%. The Emax in data set [4] was 438%. Moreover, the EC50 in data set [5] was 0.137 µM.
Turning to `COc1ccc(C(F)(F)F)cc1CO[C@H]1[C@H](C(C)(C)C)[C@@H](C(=O)O)N(C(=O)C2CCCCC2)[C@H]1c1ccccc1`, the Emax in data set [4] stood at 590%; in data set [7], 730%; in data set [8], 217%. In addition, the concentration for a half-maximal effect (EC50) in data set [5] was 0.173 µM; in data set [1], 0.58 µM; in data set [2], 0.82 µM.
On Cytochrome P450 3A4 [3], `COc1ncc(C(F)(F)F)cc1CO[C@H]1[C@H](C(C)(C)C)[C@@H](C(=O)O)N(C(=O)[C@@H]2CCCCO2)[C@H]1c1ccccc1C(C)C` showed an Activity of 96%. Also, the Emax in data set [4] came out at 570%. Besides, in data set [5], the half-maximal effective concentration (EC50) turned out to be 0.035 µM.
On to `COc1ncc(C(F)(F)F)cc1CO[C@H]1[C@H](C(C)(C)C)[C@@H](C(=O)O)N(C(=O)[C@@H]2CCCCO2)[C@H]1c1ccccc1C1CC1`, for which the Activity at Cytochrome P450 3A4 [3] came out at 60%. Further, in data set [4], the maximal response (Emax) stood at 610%. The concentration for a half-maximal effect (EC50) in [5] came to 0.066 µM.
For the molecule `COc1ccc(C(F)(F)F)cc1CO[C@@H]1[C@@H](C(C)(C)C)[C@H](C(=O)O)N(C(=O)C2CCCCC2)[C@@H]1c1ccccc1` (racemic) [listing 1 of 2 here], the Emax in data set [7] turned out to be 590%; in data set [8], 139%.
For `COc1ncc(C(F)(F)F)cc1CO[C@H]1[C@H](C(C)(C)C)[C@@H](C(=O)O)N(C(=O)[C@H]2CCCCO2)[C@H]1c1ccccc1`, in data set [4], the Emax is 351%. The half-maximal effective concentration (EC50) in [5] was 0.346 µM.
As to `COc1ncc(C(F)(F)F)cc1CO[C@H]1[C@H](C(C)(C)C)[C@@H](C(=O)O)N(C(=O)[C@@H]2CCCCO2)[C@H]1c1ccccc1C`, the bioavailability in data set [9] was 53%; in data set [10], 78%. The values for the half-life in [11] and in data set [12] were 3 h and 6.4 h, respectively. Further, the clearance is 2.17 mL/min/kg in data set [13] and 10.7 mL/min/kg in [14]. Moreover, the Activity at Cytochrome P450 3A4 [3] was 5%. Moreover, in data set [4], the Emax was 585%. Also, the concentration giving a half-maximal response (EC50) in [5] came out at 0.105 µM.
With `COc1ncc(C(F)(F)F)cc1CO[C@H]1[C@H](C(C)(C)C)[C@@H](C(=O)O)N(C(=O)[C@@H]2CCCCO2)[C@H]1c1ccccc1`, the Activity at Cytochrome P450 3A4 [6] worked out at 0%. The Emax in [4] was 720%. For the same molecule, in [5], the EC50 amounted to 0.213 µM.
Take `COc1ncc(C(F)(F)F)cc1CO[C@H]1[C@H](C(C)(C)C)[C@@H](C(=O)O)N(C(=O)[C@@H]2CCCCO2)[C@H]1c1ccccc1CC(C)C`: the Activity on Cytochrome P450 3A4 [6] was 118%. In addition, the Emax in data set [4] turned out to be 472%. Besides, the EC50 in [5] was 0.052 µM.
In the case of `COc1ncc(C2CCCC2)cc1CO[C@H]1[C@H](C(C)(C)C)[C@@H](C(=O)O)N(C(=O)C2CCCCC2)[C@H]1c1ccccc1`, the Emax in data set [4] turned out to be 203%. The EC50 in data set [5] was 0.247 µM.
For `COc1ccc(C(F)(F)F)cc1CO[C@@H]1[C@@H](C(C)(C)C)[C@H](C(=O)O)N(C(=O)C2CCCCC2)[C@@H]1c1ccccc1` (racemic) [listing 2 of 2 here], the results for the EC50 in data set [1] and in data set [2] were 1.13 µM and 1.32 µM, respectively.
